Reference: ChEMBL document CHEMBL5303300, “EUbOPEN Chemogenomics Library - Multiplex” (2023)
Several values for one entry are separate records, joined by “and”; a condition that tells them apart may be missing. Identical values can stand only once.

Columns and labels:
[1] = tested on: Fibroblast; assay: Multiplex assay against human fibroblast; type: toxicity, cell-based; settings: number of replicates 2
How it was run: (§1)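 Live cells carried four stains from seeding: Hoechst33342, BioTracker Green Microtubule Cytoskeleton Dye, MitoTracker Red and Annexin V Alexa Fluor 680. They were imaged on a CQ1 microscope at 37°C and 5% CO2 after compound addition. Using CellPathfinder machine-learning gating, cells were split into Hoechst high-intensity objects or normal cells, normal cells into healthy, pyknosed or fragmented nuclei, and pyknosed cells into mitotic or apoptotic; tubulin, mitochondrial-mass and membrane-permeability phenotypes are per cents of healthy-nucleus cells.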

[2] = tested on: HEK-293T; assay: Multiplex assay against HEK293T; type: toxicity, cell-based; settings: human, number of replicates 2; how it was run: as §1
[3] = 12 h, 1 µM, compound concentration 1 uM
[4] = 12 h, 10 µM, compound concentration 10 uM
[5] = 24 h, 1 µM, compound concentration 1 uM
[6] = 24 h, 10 µM, compound concentration 10 uM
[7] = 48 h, 1 µM, compound concentration 1 uM
[8] = 48 h, 10 µM, compound concentration 10 uM

Compound: CC(=O)N(CCN(C)C)c1ccc(N/C(=C2\C(=O)Nc3cc(Cl)ccc32)c2ccccc2)cn1
- Population Apoptotic (%) [1, 3]: 45% and 32%
- Population Fragmented Nuclei (%) [1, 3]: 15% and 19%
- Population Healthy Nuclei (%) [1, 3]: 54% and 64%
- Population Hoechst High Intensity Objects (%) [1, 3]: 0%
- Population Membrane Permeable-Phenotype (%) [1, 3]: 13% and 3%
- Population Mitochondria Different-Phenotype (%) [1, 3]: 2% and 4%
- Population Mitotic Cells (%) [1, 3]: 54% and 67%
- Population Normal (%) [1, 3]: 100%
- Population Pyknosed Nuclei (%) [1, 3]: 30% and 16%
- Population Tubulin-Different-Phenotype (%) [1, 3]: 26% and 21%
- Total Cell Count [1, 3]: 176 and 230
- Population Apoptotic (%) [1, 4]: 60% and 50%
- Population Fragmented Nuclei (%) [1, 4]: 15% and 20%
- Population Healthy Nuclei (%) [1, 4]: 50% and 56%
- Population Hoechst High Intensity Objects (%) [1, 4]: 0%
- Population Membrane Permeable-Phenotype (%) [1, 4]: 6% and 10%
- Population Mitochondria Different-Phenotype (%) [1, 4]: 35% and 27%
- Population Mitotic Cells (%) [1, 4]: 39% and 50%
- Population Normal (%) [1, 4]: 100% and 99%
- Population Pyknosed Nuclei (%) [1, 4]: 33% and 22%
- Population Tubulin-Different-Phenotype (%) [1, 4]: 88% and 81%
- Total Cell Count [1, 4]: 151 and 211
- Population Apoptotic (%) [1, 5]: 60% and 63%
- Population Fragmented Nuclei (%) [1, 5]: 17% and 22%
- Population Healthy Nuclei (%) [1, 5]: 56% and 62%
- Population Hoechst High Intensity Objects (%) [1, 5]: 0%
- Population Membrane Permeable-Phenotype (%) [1, 5]: 7%
- Population Mitochondria Different-Phenotype (%) [1, 5]: 1% and 4%
- Population Mitotic Cells (%) [1, 5]: 39% and 36%
- Population Normal (%) [1, 5]: 99%
- Population Pyknosed Nuclei (%) [1, 5]: 26% and 15%
- Population Tubulin-Different-Phenotype (%) [1, 5]: 25% and 24%
- Total Cell Count [1, 5]: 176 and 221
- Population Apoptotic (%) [1, 6]: 81% and 82%
- Population Fragmented Nuclei (%) [1, 6]: 17% and 15%
- Population Healthy Nuclei (%) [1, 6]: 41% and 46%
- Population Hoechst High Intensity Objects (%) [1, 6]: 2% and 0%
- Population Membrane Permeable-Phenotype (%) [1, 6]: 8% and 3%
- Population Mitochondria Different-Phenotype (%) [1, 6]: 63% and 70%
- Population Mitotic Cells (%) [1, 6]: 18% and 17%
- Population Normal (%) [1, 6]: 97% and 100%
- Population Pyknosed Nuclei (%) [1, 6]: 41% and 37%
- Population Tubulin-Different-Phenotype (%) [1, 6]: 90% and 83%
- Total Cell Count [1, 6]: 149 and 170
- Population Apoptotic (%) [1, 7]: 80% and 68%
- Population Fragmented Nuclei (%) [1, 7]: 19% and 25%
- Population Healthy Nuclei (%) [1, 7]: 59% and 61%
- Population Hoechst High Intensity Objects (%) [1, 7]: 0%
- Population Membrane Permeable-Phenotype (%) [1, 7]: 9% and 7%
- Population Mitochondria Different-Phenotype (%) [1, 7]: 2% and 5%
- Population Mitotic Cells (%) [1, 7]: 20% and 31%
- Population Normal (%) [1, 7]: 99% and 100%
- Population Pyknosed Nuclei (%) [1, 7]: 21% and 13%
- Population Tubulin-Different-Phenotype (%) [1, 7]: 36% and 29%
- Total Cell Count [1, 7]: 167 and 217
- Population Apoptotic (%) [1, 8]: 94% and 95%
- Population Fragmented Nuclei (%) [1, 8]: 25% and 23%
- Population Healthy Nuclei (%) [1, 8]: 25% and 17%
- Population Hoechst High Intensity Objects (%) [1, 8]: 0%
- Population Membrane Permeable-Phenotype (%) [1, 8]: 15% and 6%
- Population Mitochondria Different-Phenotype (%) [1, 8]: 48% and 43%
- Population Mitotic Cells (%) [1, 8]: 5% and 4%
- Population Normal (%) [1, 8]: 99% and 100%
- Population Pyknosed Nuclei (%) [1, 8]: 48% and 58%
- Population Tubulin-Different-Phenotype (%) [1, 8]: 89% and 81%
- Total Cell Count [1, 8]: 152 and 178
- Population Apoptotic (%) [2, 3]: 32% and 41%
- Population Fragmented Nuclei (%) [2, 3]: 2%
- Population Healthy Nuclei (%) [2, 3]: 84% and 85%
- Population Hoechst High Intensity Objects (%) [2, 3]: 5%
- Population Membrane Permeable-Phenotype (%) [2, 3]: 2% and 3%
- Population Mitochondria Different-Phenotype (%) [2, 3]: 23% and 26%
- Population Mitotic Cells (%) [2, 3]: 67% and 58%
- Population Normal (%) [2, 3]: 94%
- Population Pyknosed Nuclei (%) [2, 3]: 12%
- Population Tubulin-Different-Phenotype (%) [2, 3]: 65% and 70%
- Total Cell Count [2, 3]: 666 and 654
- Population Apoptotic (%) [2, 4]: 64% and 79%
- Population Fragmented Nuclei (%) [2, 4]: 3% and 4%
- Population Healthy Nuclei (%) [2, 4]: 77% and 71%
- Population Hoechst High Intensity Objects (%) [2, 4]: 14% and 17%
- Population Membrane Permeable-Phenotype (%) [2, 4]: 1% and 3%
- Population Mitochondria Different-Phenotype (%) [2, 4]: 93% and 91%
- Population Mitotic Cells (%) [2, 4]: 35% and 20%
- Population Normal (%) [2, 4]: 85% and 82%
- Population Pyknosed Nuclei (%) [2, 4]: 19% and 24%
- Population Tubulin-Different-Phenotype (%) [2, 4]: 90% and 92%
- Total Cell Count [2, 4]: 227 and 197
- Population Apoptotic (%) [2, 5]: 28%
- Population Fragmented Nuclei (%) [2, 5]: 1% and 4%
- Population Healthy Nuclei (%) [2, 5]: 89% and 87%
- Population Hoechst High Intensity Objects (%) [2, 5]: 6% and 7%
- Population Membrane Permeable-Phenotype (%) [2, 5]: 1% and 3%
- Population Mitochondria Different-Phenotype (%) [2, 5]: 12% and 10%
- Population Mitotic Cells (%) [2, 5]: 71%
